Jurkat NFkB inh: inhibitors of the PMA/ionomycin-induced NF-kB reporter in Jurkat cells. PMA/ionomycin-induced NF-kB luciferase reporter, luminescence. inhibition, % at 4 µM. 330,000 tested, 0.53% active; in the data active = inhibition above about 50%
CHOP inh: CHOP inhibition in unfolded protein response. CHO-K1 CHOP-promoter luciferase, tunicamycin-induced, 15-18 h. inhibition, % at 10 µM. 220,000 tested, 3.8% active. AID 2732;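 active = compounds that reduced the stress-induced luciferase reporter signal by more than about 70% of percent inhibition, limit read from the data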;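 note: 0% = tunicamycin plus vehicle and 100% = wells without tunicamycin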
XBP1 UPR activ: adaptive UPR (XBP1) activation. CHO-XBP1 luciferase reporter, IRE1-XBP1 UPR activation, luminescence; percent of tunicamycin response, DMSO as zero. activation, % at 20 µM. 330,000 tested, 0.33% active;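 active = versus positive control, 20 µM dose yields 30% or more activation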;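 note: 100% = tunicamycin at 10 µg/mL and 0% = DMSO only wells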
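Material – CHO cell line with stable XBP1 luciferase reporter · Buffer or medium – F12 plus 10% FBS · Compound – single point, 20 µM final compound, 1% DMSO · Schedule – 16-18 h cell attachment at 37 °C, then 6 h compound exposure · Signal – Steady-Glo luminescence read · Benchmarks – high control tunicamycin 10 µg/mL final, low control DMSO vehicle only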
697 NFkB inh: inhibitors of the PMA/ionomycin-induced NF-kB reporter in 697 B cells; 697 B-cell NF-kB luciferase reporter, 16 h; inhibition, % at 4 µM; 330,000 tested, 0.33% active; in the data active = inhibition above about 35%
Gli-Sufu antag: antagonists of Gli-Sufu signaling; Sufu-KO-LIGHT fibroblasts, Gli luciferase reporter luminescence; inhibition, % at 5 µM; 340,000 tested, 0.74% active; AID 588413;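 active = inhibition above about 55%, limit read from the data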;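 note: 0% = DMSO-treated cells and 100% = wells with medium but no cells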
UPR CHOP act: apoptotic UPR (CHOP) activation; CHO-CHOP luciferase reporter, luminescence; percent of tunicamycin response over DMSO baseline; activation, % at 10 µM; 330,000 tested, 0.34% active; AID 449763;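 active = at 10 µM dose, activation of 40% or more, normalized to positive control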;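 note: 100% = tunicamycin at 10 µg/mL and 0% = DMSO alone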
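Test system: CHO CHOP reporter cells. Input: 500 CHO-CHOP cells per well. Medium: F12 with 10% FBS. Technique: luciferase luminescence. Measure: percent activation relative to tunicamycin control. Dosing: 10 µM compound, 0.5% DMSO. Timing: 16-18 h cell attachment, then 6 h compound exposure, 37 °C.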
Numbers without * were called inactive; x = not tested or not shown. Shown are actives, neighbours in structure and some others; about 3.9% of the full set was active somewhere.

SMILES | Jurkat NFkB inh | CHOP inh | XBP1 UPR activ | 697 NFkB inh | Gli-Sufu antag | UPR CHOP act
CCCCCCCCCCC/C=C\C(C)(C)/C=C\CCCC(=O)O | x | -2 | x | x | x | x
Cc1ccc(OCCn2c(C)c(/C=N/n3cnnc3)c3ccccc32)cc1 | 1 | 81* | 5 | -19 | -1 | 0
O=C(CNC(=S)N(Cc1ccccc1)Cc1ccccc1F)NCc1ccc(Cl)cc1 | x | 78* | x | x | 12 | x
Cc1cc(C)c(OCC(=O)OC(C)C(=O)NC2CC2)c(C)c1 (centres undefined) | 7 | x | -1 | -16 | 3 | 0
CCN(CCCNC(=O)CCc1nc(-c2ccc(C)cc2)no1)c1cccc(C)c1 | 3 | 71* | -1 | -7 | 1 | -1
COc1ccc(-c2csc(C3=C(O)CN(Cc4ccc(S(N)(=O)=O)cc4)C3=N)n2)cc1OC | 12 | 56 | -1 | 19 | 2 | -2
CCOc1ncccc1C(=O)OCc1cc(=O)oc2c(C)c(C)ccc12 | x | 75* | x | x | -8 | x
CCOc1ccc(CNc2cccc(SC)c2)cc1 | 0 | 87* | 2 | -12 | 12 | -1
CCCCOc1ccc(C(C)NC(=O)CCS(=O)(=O)Cc2ccccc2F)cc1 (centres undefined) | -1 | 71* | -2 | 13 | -6 | 1
O=C(Oc1cccc2c(O)cccc12)c1ccccc1 | -1 | 106* | 11 | -56 | 29 | 6
Cc1ccc(C)c(N2CCN(S(=O)(=O)c3cc4c(cc3C)NC(=O)CO4)CC2)c1 | 14 | x | -4 | -2 | 5 | 1
Cc1cccc(NC(=O)CSc2nc3c([nH]c4ccccc43)c(=O)n2C)c1 | -3 | 79* | 18 | 0 | 18 | 9
O=C(Cn1ncc(Cl)c(Cl)c1=O)c1ccc(Cl)cc1 | x | 102* | x | x | 10 | x
O=C(Cc1n[nH]c(=O)c2ccccc12)OCC(=O)c1ccc(F)c(F)c1 | -8 | x | -2 | -15 | -14 | 2
Cc1cc(C)c(OCC(=O)NCC2COc3ccccc3O2)c(C)c1 (centres undefined) | -1 | x | -1 | 7 | -9 | 1
CN(C)S(=O)(=O)c1cccc(C(=O)Nc2cc(Cl)cc(Cl)c2)c1 | -29 | 71* | -1 | 2 | -26 | 5
CCOC(=O)[C@H]1[C@H]2COc3ccc(OC)cc3[C@@H]2N2C(=O)CN(CCc3c[nH]c4ccccc34)C(=O)[C@@]12C | 7 | x | -5 | 12 | 5 | -2
CCCCn1c(N)c(N(CCC(C)C)C(=O)c2ccc3c(c2)OCCO3)c(=O)[nH]c1=O | 9 | x | 0 | 8 | -4 | 1
Cc1ccc(S(=O)(=O)N(CC(=O)Nc2ccc(Cl)c([N+](=O)[O-])c2)C2CCCCC2)cc1 | -10 | 73* | -2 | 5 | -10 | 3
c1ccc(CCn2cccc2)nc1 | x | x | x | x | 0 | x
O=c1[nH]c(CSc2ncnc3sccc23)nc2cc(C(F)(F)F)ccc12 | 10 | 89* | -3 | -15 | 3 | -2
NS(=O)(=O)c1ccc(Oc2ccc(S(N)(=O)=O)cc2)cc1 | -15 | -14 | 1 | -10 | 19 | 0
COc1cc(/C=N/NC(=O)COc2c(C)cc([N+](=O)[O-])cc2C)ccc1OC(=O)c1ccccc1Br | -6 | 76* | 5 | -10 | 11 | 2
COC(=O)c1cn(C(=O)c2cccc(Br)c2)c2ccccc12 | 8 | x | 1 | 14 | 8 | 0
O=C(CSc1ccc(-c2ccncc2)nn1)c1ccc(Cl)cc1 | 4 | 4 | -2 | -24 | 3 | 2
SMILES | Jurkat NFkB inh | CHOP inh | XBP1 UPR activ | 697 NFkB inh | Gli-Sufu antag | UPR CHOP act
Cc1nn(C)c(C)c1CNC(=O)c1cnn2c1NC(c1ccccc1)CC2C(F)(F)F (centres undefined) | 4 | 25 | -5 | 8 | 4 | -2
O=[N+]([O-])c1ccc(Sc2cccc3cccnc23)cc1 | -13 | 20 | 7 | -21 | -31 | 2
CC(C)Oc1cc(NC(=O)CSCC(=O)Nc2cccc(C(F)(F)F)c2)c(Cl)cc1Cl | -1 | 100* | -4 | -11 | -1 | -1
Cc1cc(SCc2cccc(C(F)(F)F)c2)nc(=O)[nH]1 | 12 | x | 1 | -14 | -7 | 3
O=C(COc1ccc(/C=N/NC(=O)c2ccccc2O)cc1)Nc1ccc([N+](=O)[O-])cc1 | -7 | 90* | 6 | 5 | -1 | 3
CC(C)CN1C(=O)/C(=C(/C#N)C(=O)NC2CCCCC2)c2ccccc21 | 12 | 92* | -3 | -5 | 25 | -2
CC(Oc1ccc(Cl)cc1Cl)C(=O)Nc1ccc2oc(-c3ccncc3)nc2c1 (centres undefined) | 5 | 74* | 1 | -51 | -7 | -1
CCOC(=O)C1=C(O)/C(=C/c2ccc(-c3ccccc3C(=O)O)o2)SC1=Nc1ccc(C)cc1 | x | x | x | x | 2 | x
CC1=CC(C)(C)N2C(=O)C3(C(C#N)=C(N)Oc4cc(O)ccc43)c3c(C)c(C)cc1c32 (centres undefined) | -2 | 96* | 4 | 13 | -2 | 1
COc1ccccc1C1CC(=O)Nc2cc3c(cc21)OCCO3 (centres undefined) | 42 | x | 8 | -39 | 52 | -1
CSc1ccccc1C(=O)N1CCCC(CCC(=O)NCc2ccc(F)c(F)c2)C1 (centres undefined) | -1 | x | -2 | 8 | 35 | -2
CCn1cc(C(=O)O)c(=O)c2cc(F)c(N/N=C/c3ccccc3)cc21 | -7 | 103* | 0 | -59 | -9 | 1
O=C1CC(c2ccco2)Cc2nc(Nc3ccc(F)cc3)ncc21 (centres undefined) | -3 | 49 | -3 | -24 | -11 | 1
C=CCOc1c(Cl)cc(CNc2ccc(N(C)C)cc2)cc1OC | 5 | -54 | -1 | -11 | 46 | 2
N#Cc1ccc(COc2cccc3cccnc23)cc1 | 8 | x | 4 | 1 | -9 | 8
COc1ccc(/C=N/n2c(-c3ccco3)nc3ccccc3c2=O)cc1 | -21 | 80* | 2 | -53 | -12 | 3
CCCCNc1c2c3c(cccc3n(C)c1=O)C(=O)c1ccccc1-2 | 6 | 82* | 0 | 12 | 7 | -1
CC(C)N(Cc1nc(-c2ccc(Cl)cc2)no1)C(=O)CCC1CCCC1 | -4 | 84* | -4 | 0 | 4 | 1
Cc1nn2c(N3CCOCC3)c3c(nc2c1-c1ccccc1)CCCC3 | 0 | 72* | -1 | -11 | -7 | 0
CC1=CC(=O)c2c(O)ccc(O)c2C1=O | x | 106* | x | x | x | x
COc1cc(C)ccc1OCCOc1c(C)cccc1Cl | -32 | 71* | 0 | -11 | -11 | 3
